According to ChEMBL document CHEMBL4819027, “Design, synthesis and biological evaluation of novel 2-(4-(1H-indazol-6-yl)-1H-pyrazol-1-yl)acetamide derivatives as potent VEGFR-2 inhibitors” (Eur J Med Chem, 2021):
Calls of active or inactive are those of the source. No cut-off for these calls is given here.

Tests used:
HUVEC [1] = experiment: Antiangiogenic activity against HUVEC cells assessed as reduction in VEGF-induced tube formation tube formation incubated for 12 hrs by matrigel-based assay; assay type: functional, cell-based; conditions: Homo sapiens
In short: (§1)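 HUVECs at 4 × 10⁵ cells/mL seeded on Matrigel that had been polymerized 1 h at 37 °C. Cells were stimulated with 20 ng/mL VEGF and treated with compound (1, 2.5, 5 and 10 μM) or 0.1% DMSO vehicle for 12 h at 37 °C. Tubes were imaged by inverted microscopy. Tube length, surface area and branch points were quantified as pixel area.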

HGC-27 [2] = experiment: Induction of apoptosis in human HGC-27 cells assessed as necrotic cells level at 0.1 uM incubated for 24 hrs by propidium iode and annexin V-FITC staining based flow cytometry (reference value: 1.64%); assay type: functional
In short: (§2)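 HGC-27 cells (1.0 × 10⁶ per 60 mm dish) were treated 24 h with 0.1% DMSO or compound (0.1, 0.5, 1 μM). Cells were stained with Annexin V-FITC in HEPES/NaCl/CaCl₂ binding buffer (pH 7.4) for 15 min at room temperature, then with PI for 10 min. About 10 000 events were acquired by flow cytometry to give viable, early apoptotic, late apoptotic and necrotic fractions.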

HGC-27 [3] = experiment: Induction of apoptosis in human HGC-27 cells assessed as late apoptotic cells level incubated for 24 hrs by propidium iode and annexin V-FITC staining based flow cytometry; assay type: functional, cell-based; conditions: dose 0.1-1 µM; in short: as §2
HGC-27 [4] = experiment: Induction of apoptosis in human HGC-27 cells assessed as up regulation of Bax protein expression at measured after 24 hrs by Western blot analysis; assay type: functional, cell-based; conditions: dose 0.1-1 µM
In short: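 HGC-27 cells (1.0 × 10⁶ per 60 mm dish) were treated 24 h with 0.1% DMSO or compound (0.1, 0.5, 1 μM). Cells were lysed in RIPA with PMSF and phosphatase inhibitor, and protein measured by BCA. Lysates were run on 8–12% SDS-PAGE, transferred to nitrocellulose and probed with primary antibodies overnight at 4 °C, then HRP secondary. Bands were detected by ECL and densitometry; at least triplicate.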

HGC-27 [5] = experiment: Induction of apoptosis in human HGC-27 cells assessed as total apoptotic cells level at 0.5 uM incubated for 24 hrs by propidium iode and annexin V-FITC staining based flow cytometry; assay type: functional; in short: as §2
HGC-27 [6] = experiment: Induction of apoptosis in human HGC-27 cells assessed as early apoptotic cells level incubated for 24 hrs by propidium iode and annexin V-FITC staining based flow cytometry; assay type: functional, cell-based; conditions: dose 0.1-1 µM; in short: as §2
HGC-27 [7] = experiment: Induction of apoptosis in human HGC-27 cells assessed as late apoptotic cells level at 0.1 uM incubated for 24 hrs by propidium iode and annexin V-FITC staining based flow cytometry (reference value: 0.86%); assay type: functional; in short: as §2
HUVEC [8] = experiment: Cytotoxicity against HUVEC cells at 1 to 5 uM after 72 hrs by MTT assay; assay type: cell-based; conditions: human, dose 1-5 µM
In short: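 HUVECs grown in ECM with 1% ECGS and 10% FBS were seeded at 5 × 10³ per well and attached 24 h. Cells were exposed to compound at 1, 2.5 and 5 μM for 72 h at 37 °C. Viability was read by MTT: 4 h incubation, DMSO solubilization, absorbance at 490 nm.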

HUVEC [9] = experiment: Antiangiogenic activity against HUVEC cells assessed as reduction in VEGF-induced tube surface area at 1 to 10 uM incubated for 12 hrs by matrigel-based assay; assay type: functional, cell-based; conditions: Homo sapiens, dose 1-10 µM; in short: as §1
HGC-27 [10] = experiment: Antimigratory activity against human HGC-27 cells assessed as reduction in cell migration measured after 24 hrs by crystal violet staining microscopy based transwell migration assay; assay type: functional; conditions: dose 0.1-1 µM
HGC-27 [11] = experiment: Induction of apoptosis in human HGC-27 cells assessed as early apoptotic cells level at 0.1 uM incubated for 24 hrs by propidium iode and annexin V-FITC staining based flow cytometry (reference value: 1.48%); assay type: functional; in short: as §2
HGC-27 [12] = experiment: Up regulation of E-cadherin expression in human HGC-27 cells at 1 uM measured after 24 hrs by immunoblot analysis; assay type: functional, cell-based
In short: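 HGC-27 seeded 1.0×10^6 cells/dish in RPMI-1640/10% FBS; 24 h with compound (0.1, 0.5, 1 µM), 0.1% DMSO vehicle or sorafenib. RIPA lysates with PMSF/phosphatase inhibitor, BCA-normalized, 8–12% SDS-PAGE, nitrocellulose, milk block, primary antibodies overnight 4 °C, HRP secondaries, ECL; E-cadherin band densitometry; mean ± SD, three independent experiments.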

HGC-27 [13] = experiment: Inhibition of colony formation in human HGC-27 cells at 1 uM after 12 days by crystal violet staining based assay; assay type: functional; conditions: HGC-27, 288 h, time 12 day
In short: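 HGC-27 cells (500/well, 6-well plates) attached 24 h at 37 °C, then kept 12 days in medium with compound (0.1, 0.5, 1 µM), 0.1% DMSO vehicle or 5 µM sorafenib. Washed with cold PBS, methanol-fixed, stained 0.1% crystal violet 30 min; colonies >50 cells photographed and counted.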

HGC-27 [14] = experiment: Antimigratory activity against human HGC-27 cells assessed as relative closure of scratches at 0.5 uM measured after 24 hrs by scratch wound healing assay relative to control; assay type: functional
In short: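 HGC-27 monolayers at 80–90% confluence were serum-starved 12 h, then scratched to give 1 mm lanes. After a PBS wash, cells received complete medium with or without compound (0.1, 0.5, 1 μM). Wounds were imaged at 0, 6 and 24 h. Relative scratch closure was quantified against untreated control; mean ± SD of three experiments.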

Compound: CC(=O)Nc1n[nH]c2cc(-c3cnn(CC(=O)Nc4ccc(C)c(C(F)(F)F)c4)c3)ccc12
- inhibition (HUVEC [1]): Dose-Dependent Effect
- Activity (HGC-27 [2]): 2.12%
- Activity (HGC-27 [3]): Dose-Dependent Effect
- Activity (HGC-27 [4]): Dose-Dependent Effect
- Activity (HGC-27 [5]): 19.55%
- Activity (HGC-27 [6]): Dose-Dependent Effect
- Activity (HGC-27 [7]): 2.67%
- Activity (HUVEC [8]): Non-Toxic
- Activity (HUVEC [9]): Active
- inhibition (HGC-27 [10]): Dose-Dependent Effect
- Activity (HGC-27 [11]): 4.75%
- Activity (HGC-27 [12]): Dose-Dependent Effect
- inhibition at 1 µM (HGC-27 [13]): 100%
- inhibition at 0.5 µM (HGC-27 [14]): 28%
